The list is not random: actives were taken first. Their share in the collection is about 12%.
MT stabilizer = microtubule stabilization, imaging screen; HeLa tubulin immunostaining HCS, 24 h; share of cells brighter than vehicle mean+2SD; % tubulin-high responders, % at 10 µM; 0.83% of 200,000 active; AID 2205;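 active means plate Z-score above 3 for both tubulin-high and condensed-nucleus cell shares, with cell loss under 80%, at 10 µM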;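 further: anti alpha tubulin signal scored within the nucleus-defined area of each cell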
CHOP inhibitor = CHOP inhibition in unfolded protein response; CHO-K1 CHOP-promoter luciferase, tunicamycin-induced, 15-18 h; inhibition, % at 10 µM; 3.8% of 220,000 active;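 active means compounds that reduced the stress-induced luciferase reporter signal by more than about 70% of percent inhibition, limit read from the data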
Dynein cargo inh = blocks dynein driven cargo transport along microtubules; 3617.4 mouse cells, GR-EGFP nuclear translocation imaging; test concentration mostly 20 µM; stimulated with dexamethasone, 1 µM; active compounds read low; z-score, hits read low; 0.47% of 220,000 active; AID 1381;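 active means plate z-score of nuclear minus cytoplasmic receptor signal below a set negative limit, without overly bright fluorescence or cell loss, cut at about -3.5 in these data, passing the limit was not always enough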;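 further: z-score of nuclear minus cytoplasmic ring GR-EGFP intensity difference per well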
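medium = tetracycline-free induction medium containing charcoal-stripped FBS | also added = 1.0 µM final dexamethasone stimulus | schedule = 48 h induction, 1 h compound, 30 min dex at 37 °C | technique = fixed, Hoechst-stained cells imaged at 10x for EGFP | measure = GR-EGFP nuclear translocation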
Lmaj promast = Leishmania major promastigote growth inhibition. Leishmania major promastigotes, resazurin fluorescence viability. inhibition, % at 10 µM. 9% of 200,000 active; in the data active means inhibition above about 50%;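 further: promastigotes grown with compound for 44 hours at 28 °C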
bCat nuc transl = beta-catenin nuclear translocation modulation | HeLa beta-catenin nuclear translocation, immunofluorescence imaging | nuclear translocation activity, % at 5 µM | 0.3% of 190,000 active;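 active means nuclear translocation activity above 50% at 5 µM, with a well cell count of 50 or more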;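 further: per-cell ratio of nuclear to cytoplasmic median beta-catenin stain intensity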
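Assay system: human HeLa cells, native beta-catenin; doses: 5 µM primary, 0.02–20 µM confirmation; incubation: compound treatment 24 h, 37°C, 5% CO2; technique: fluorescence imaging of beta-catenin antibody stain plus DAPI; measure: % activation, nuclear-to-cytoplasmic median beta-catenin signal ratio per cell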
Autophagy HCS = modulators of autophagy. MEF GFP-LC3 puncta imaging; test concentration mostly 10 µM. calls only at 10 µM (by protocol). 0.98% of 190,000 active;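 active means percentage of spot-positive cells more than 3 SD above its plate mean, without a fluorescence outlier flag or 80% toxicity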
Each line names hits and unclear results; the compound was inactive in the other large screens.

COC(=O)C1=C(C)NC(C)=C(C(=O)OC)C1c1cc2ccc(C)cc2[nH]c1=O	MT stabilizer 31
CC(C)NC(=O)C1(O)c2ccccc2NC(=O)N1c1ccc(Cl)c(Cl)c1 (centres undefined)	CHOP inhibitor 81
COC(=O)c1ccc(CSc2nc(-c3ccc(OC)cc3)nc3c2c(=O)n(C)c(=O)n3C)o1	Autophagy HCS active (no result: CHOP inhibitor, bCat nuc transl)
COc1ccccc1C(=O)Oc1cc(N)n(S(=O)(=O)c2ccc(C)cc2)n1	CHOP inhibitor 79
COc1ccc(Cl)c(Cn2c(NCCCN(C)C)nc3c2c(=O)n(C)c(=O)n3C)c1	Lmaj promast 100
CCc1ccc(NC(=O)Cn2cccc2)cc1	none
Cc1ccc(-c2csc(NC(=O)CSc3nc4ccccc4c(=O)n3CCCN(C)C)n2)cc1	Lmaj promast 100, Autophagy HCS active
Cc1ccc(/C=C/C(=O)Nc2sc(C)c(C)c2C(=O)OC(C)C)o1	Lmaj promast 51
Cc1sc2nc(CN3CCCCC3)nc(N3CCN(C(=O)c4ccco4)CC3)c2c1C	none
Cc1cccc(N=N/C(=C\O)C(=O)c2cccs2)c1	Lmaj promast 76
Cc1ccc(-c2nnc3ccc(SCC(=O)N4CCCc5ccccc54)nn23)cc1	none
CC1CN(CCC(=O)Nc2ccc3c(c2)CCC3)CC(C)O1 (centres undefined)	Lmaj promast 86
CCOC(=O)C1Cc2ccccc2C(=O)O1 (centres undefined)	none
c1cc(CNc2ccc(N3CCOCC3)cc2)ccn1	none (no result: bCat nuc transl)
CCOc1cccc2cc(-c3csc(NC(=O)CCC(=O)NCCCN4CCC(C)CC4)n3)c(=O)oc12	Lmaj promast 62.0
CCOC(=O)N1CCN(CC(O)c2ccccc2)CC1 (centres undefined)	none
COc1ccc(CCn2c(C3CCCCC3)nc3c(c(=O)c4ccccc4n3C)c2=O)cc1OC	none (no result: MT stabilizer, Lmaj promast, Autophagy HCS)
Cc1cccc(C)c1NC(=O)CCCN1CC(C)OC(C)C1 (centres undefined)	Lmaj promast 66 (no result: bCat nuc transl)
CC1CN(S(=O)(=O)c2cccc(C(=O)Nc3ccc4c(c3)CCC4)c2)CC(C)O1 (centres undefined)	Lmaj promast 85
CCc1nnc(NC(=O)CCC(=O)N2CCN(Cc3ccccc3)CC2)s1	none
CC(=O)Nc1cccc(NC(=O)CSc2ncc(-c3ccc(Cl)cc3)n2Cc2ccco2)c1	CHOP inhibitor 88 (no result: bCat nuc transl)
CCOc1ccc(NC(=O)CN2CCN(CC(=O)Nc3ccc(Cl)c(C(F)(F)F)c3)CC2)cc1	none (no result: bCat nuc transl)
O=C1NC(=S)S/C1=C\c1cc2ccccc2nc1N1CCCCC1	none (no result: MT stabilizer, Lmaj promast, Autophagy HCS)
COc1ccc(-n2cc(C(=O)Nc3cc([N+](=O)[O-])ccc3OC)c3ccccc3c2=O)cc1	Lmaj promast 76.8
O=C(Nc1csc([N+](=O)[O-])c1)Nc1c(Cl)cccc1Cl	none (no result: MT stabilizer, Lmaj promast, Autophagy HCS)
Cc1ccccc1C(=O)NC1CCN(Cc2ccccc2)CC1	Lmaj promast 85
Cc1ccc(C(=O)CSc2nc(-c3ccccc3)ccc2C#N)cc1	Autophagy HCS active
COc1cccc(Cn2cc(C(=O)NCCN(C)C)nn2)c1	none
O=C(O)CC/C(=N\NC(=O)CNC(=O)c1ccc(F)cc1)c1ccccc1	none (no result: MT stabilizer, Lmaj promast, Autophagy HCS)
CC(OC(=O)c1ccc([N+](=O)[O-])s1)C(=O)Nc1ncc(Cl)cc1Cl (centres undefined)	Lmaj promast 100
CC1CCCCN1C(=O)CN1CCC(c2nc3ccc(Cl)cc3[nH]2)CC1 (centres undefined)	none
O=C(CCn1ccnc1)Nc1ccc2ccccc2c1	Lmaj promast 74
COC(=O)CCCC(=O)N1CCCC(CCC(=O)NCc2ccc(F)c(F)c2)C1 (centres undefined)	none
CCC1(C(=O)OC)NC(c2ccco2)C2C(=O)N(c3ccc(F)cc3)C(=O)C21 (centres undefined)	none
CCCCCC(=O)Nc1cccc(-c2nc3ncccc3o2)c1	Lmaj promast 67
Cc1cc(C)n2nc(C(F)(F)F)c(-c3ccccc3)c2n1	none
COc1ccc(CC2(CO)CCN(Cc3ccc(OC(F)(F)F)cc3)CC2)cc1	Lmaj promast 78
COc1cc(C(=O)Nc2ccc(C)cc2)c(-n2cnnn2)cc1OC	none
CCCCN(CCCC)CP(=O)(c1ccccc1)c1ccccc1	CHOP inhibitor 73 (no result: bCat nuc transl)
Cn1cnc([N+](=O)[O-])c1Oc1ccc2ccccc2c1	Lmaj promast 81
Nc1cc([N+](=O)[O-])ccc1O	Lmaj promast 98
